KCNQ1 inh: inhibitors of human KCNQ1 potassium channel. P51787. CHO-K1 KCNQ1, FluxOR thallium flux fluorescence; stronger effect = higher value. B-score at 10 µM. 310,000 tested, 1.3% active;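 active = compounds whose thallium flux B-score, printed positive for inhibition, exceeds three library SD while starting fluorescence stays within three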;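 note: channel opened by potassium depolarization with thallium stimulus after 20 min compound exposure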
KCNK9 inh: inhibitors of human KCNK9 two-pore domain potassium channel; Q9NPC2; HEK293 KCNK9, FluxOR thallium flux fluorescence; stronger effect = lower value; B-score at 10 µM; 310,000 tested, 1.2% active;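 active = ratio B-score over 3 SD below the library mean, with starting fluorescence within 5 SD of its mean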;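 note: negative B-score means less thallium flux so channel inhibition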
Kir21 block: Kir2.1 (mouse) channel inhibition. AID 1672. HEK293-Kir2.1, FluxOR thallium flux fluorescence; stronger effect = lower value. P35561. 310,000 tested, 0.85% active. B-score at 10 µM;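 active = fluorescence ratio B-score at or below minus 3 SD of library scores, with starting-brightness B-score within 2 SD, cut at about -4.2 in these data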;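 note: channel flux triggered by added potassium and thallium sulfate stimulus; B-score of peak minus minimum fluorescence over baseline after thallium stimulus; more negative B-score means stronger Kir2.1 block with less thallium influx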
Target sequence (P35561 whole entry, looked up): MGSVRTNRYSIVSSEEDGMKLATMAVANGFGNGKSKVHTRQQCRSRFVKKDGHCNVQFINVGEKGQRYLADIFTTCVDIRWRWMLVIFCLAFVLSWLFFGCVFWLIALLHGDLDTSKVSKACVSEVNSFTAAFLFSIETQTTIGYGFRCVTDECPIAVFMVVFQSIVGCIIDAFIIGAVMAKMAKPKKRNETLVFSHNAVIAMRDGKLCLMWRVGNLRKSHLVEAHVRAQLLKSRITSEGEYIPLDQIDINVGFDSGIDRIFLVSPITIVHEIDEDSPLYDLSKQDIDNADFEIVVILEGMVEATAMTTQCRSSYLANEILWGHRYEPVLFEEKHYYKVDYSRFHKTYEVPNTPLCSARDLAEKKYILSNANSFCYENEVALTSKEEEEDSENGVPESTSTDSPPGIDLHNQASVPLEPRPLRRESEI
KCNK3 block: human KCNK3 channel inhibition, primary screen; O14649; CHO-KCNK3 thallium flux, FluxOR fluorescence; stronger effect = lower value; B-score at 10 µM; 340,000 tested, 0.84% active;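 active = B-score under library mean minus 4 SD, starting fluorescence ratio at most library mean plus 5 SD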;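 note: more negative B-score means stronger inhibition of thallium flux through KCNK3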
hERG rescue: compounds protecting human hERG from proarrhythmic drug block. CHO-hERG, FluxOR thallium flux, dofetilide IC70 present. activation (rescue from dofetilide block), less the hit threshold, % at 10 µM. 310,000 tested, 0.51% active;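 active = activation above the mean of controls blocked by dofetilide plus 5 SD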;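 note: thallium influx through hERG after potassium depolarization seen as dye fluorescence rise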
KCNQ1 pot: human KCNQ1 channel potentiation or activation | P51787 | CHO-K1 KCNQ1, thallium flux FluxOR fluorescence; stronger effect = higher value | B-score at 10 µM | 310,000 tested, 0.35% active | AID 2648;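 active = fluorescence ratio B-score, a plate-corrected score, at least three library SD, with initial intensity B-score within 5 SD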
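Doses: Single concentration per compound, DMSO matched to controls | Test system: KCNQ1-transfected CHO-K1 cells | Timing: 90 min dye loading and 20 min compound exposure, both at room temperature | Measured by: Kinetic FluxOR thallium fluorescence, 10-s 1-Hz baseline, 110-s post-stimulus read | Medium: Assay buffer with matched DMSO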
KCNK3 inh conf: human KCNK3 channel inhibition, confirmation assay. shares compounds with KCNK3 block. CHO-KCNK3 thallium flux, FluxOR fluorescence; 0% buffer, 100% carvedilol maximal block. 2,400 tested, 99% active. ratio percent of control, % at 10 µM;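 active = ratio percent of control, averaged over triplicates, above buffer control mean plus 5 SD, cut at about 64% in these data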;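 note: ratio is the fluorescence rise from min to max over baseline after thallium stimulus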
KCNK3 uninduced: activity in cells without induced KCNK3 expression; shares compounds with KCNK3 block; non-induced KCNK3 parental cells, FluxOR thallium flux; stronger effect = lower value; thallium flux ratio (lower = more inhibition) at 10 µM; 2,400 tested, 40% active;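 active = thallium flux ratio, averaged over three wells, more than 5 SD below the buffer control mean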;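 note: host cells are CHO cells without KCNK3 induction; ratio is peak minus trough fluorescence over baseline then normalized to buffer controls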
* marks the source's active call; other numbers are inactive results; i = inactive; · = no result given. Hits are enriched below; roughly 3.8% of the tested compounds scored in any of these assays.

SMILES	KCNQ1 inh	KCNK9 inh	Kir21 block	KCNK3 block	hERG rescue	KCNQ1 pot	KCNK3 inh conf	KCNK3 uninduced
Cc1ccc2[nH]c3c(N4CCN(Cc5ccccc5)CC4)ncnc3c2c1	i	i	-1.81	-10.1*	-25.3	i	130.0*	0.112*
Cc1ccc(C(=O)N[C@@H](C)CN2C3=NC[C@H](C(C)C)N3C[C@H]2Cc2ccc(O)cc2)cc1Br	i	i	-2.38	i	-14.7	i	·	·
COc1c(C)cc(C(=O)C2CCCN(C(=O)c3csc(C)n3)C2)cc1C (configuration not stated)	i	i	1.35	i	-6.4	i	·	·
NS(=O)(=O)c1ccc(N=Nc2c[nH]c(=O)c(O)c2)cc1	i	i	-1.01	i	-11.1	i	·	·
CC(Cc1cccs1)NC(=O)Nc1ccccc1 (configuration not stated)	i	i	-0.02	-8.97*	-6.4	i	90.3*	i
CCOC(=O)C1=C(C)N=C2SCCC(=O)N2C1c1ccc(C(=O)OC)cc1 (configuration not stated)	i	i	0.06	i	-8.5	i	·	·
COC(=O)N/N=C/c1cc(N=Nc2ccccc2)ccc1O	i	-7.17*	0.58	-10.7*	-21.9	i	108.7*	0.153*
CCc1ccc(NC(=O)c2sc3nc(C)nc(N4CCN(c5ccccn5)CC4)c3c2C)cc1	6*	i	-0.08	-12.3*	-15.0	i	139.0*	0.11*
CN(C)S(=O)(=O)Oc1ccsc1C(=O)Nc1cccc(Cl)c1Cl	i	i	-0.07	-9.06*	-5.6	i	87.7*	i
CCN(C(=O)c1cc2c(=O)[nH]c3ccc(C)cc3c2s1)c1ccccc1C	i	i	-0.02	i	-15.6	i	·	·
CC(C)(C)c1ccc(C(=O)NCCC(=O)N2CCN(c3ncccn3)CC2)cc1	i	i	0.68	-12.3*	-5.7	i	86.0*	i
COCCn1c(SCc2cccc(F)c2)nc2cc(C(=O)OC)ccc2c1=O	i	i	-1.18	-9*	-4.2	i	107.3*	i
O=C(NCCc1ccccc1)c1ccc2c(=O)[nH]c3c(C(=O)NCC4CCCO4)sc(=S)n3c2c1 (configuration not stated)	8*	i	0.28	-11.9*	-38.6	i	118.3*	i
CN1CCN(c2ccc(NC(=O)C(C)(c3ccccc3)c3ccccc3)cc2)CC1	i	i	-2.16	i	-8.6	i	·	·
C=CCn1c(Sc2ncc([N+](=O)[O-])s2)n[nH]c1=O	7*	i	0.12	-9.29*	-12.0	i	144.3*	0.0827*
CC1CCC(C(C)C)C(OC(=O)CSc2nnc(N)s2)C1 (configuration not stated)	i	i	-4.25*	-9.72*	-7.7	i	110.3*	i
CCOC(=O)c1sc2nc(CC(=O)OC)nc(N(C)CCc3ccccn3)c2c1C	i	i	0.18	-10.2*	-10.3	i	109.0*	i
COCCNC(=O)c1ccccc1NC(=O)Cc1ccccc1[N+](=O)[O-]	i	i	1.19	-9.87*	-11.9	i	0.0	i
CCOC(=O)/C(C#N)=C/c1c(N2CCN(c3ccc(OC)cc3)CC2)nc2c(C)cccn2c1=O	i	i	-0.02	-12*	-7.9	i	83.0*	0.152*
COc1ccc(Cl)cc1NC(=O)CN(C)C(=O)Cc1ccc(-c2ccccc2)cc1	·	·	·	i	·	·	·	·
N#C/C(=C\c1c(N2CCN(Cc3ccccc3)CC2)nc2ccccn2c1=O)S(=O)(=O)c1ccccc1	i	i	-0.17	-8.96*	-9.9	i	103.0*	i
Cc1ccc(/C=C2/CCc3c([nH]c4ccccc34)C2=O)cc1	i	i	2.08	i	-13.1	i	·	·
COc1c(C)cc(Br)cc1C(=O)Nc1ccc(Cc2ccncc2)cc1	i	i	0.07	-9.67*	-21.3	i	116.7*	i
CCOC(=O)/C(=C\c1ccc(N2CCC(c3ccccc3)=N2)cc1)C(C)=O	·	·	·	-12.2*	·	·	0.0	i

Screening results: PubChem BioAssay, Johns Hopkins Ion Channel Center
